These results are taken from ChEMBL document CHEMBL4190303, “Chemical Constituents of Propolis from Vietnamese Trigona minor and Their Antiausterity Activity against the PANC-1 Human Pancreatic Cancer Cell Line” (2017).

Calls of active or inactive are those of the source. No cut-off for these calls is given here.

For one experiment, the system named is PANC-1. In words: Antiausteritic activity against human PANC1 cells in nutrient-deprived medium assessed as changes in cell morphology at 5 uM after 24 hrs by ethidium bromide/acridine orange staining based phase contrast microscopy. It counts as functional. In a few lines:
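PANC-1 seeded in 60 mm dishes (1 × 10^6), grown 24 h in DMEM at 37 °C, 5% CO2, washed twice with PBS, then switched to NDM with or without compound. After 24 h, EB/AO reagent added for 5 min. Imaged at 40× in fluorescence and phase-contrast modes. AO marks live cells green, EB marks dead cells red.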
`C/C(=C\C(O)C[C@@H](C)[C@H]1CC[C@@]2(C)[C@@H]3CC[C@H]4C(C)(C)[C@H](O)CC[C@@]45C[C@@]35CC[C@]12C)C(=O)O` (stereo in doubt; 5) [listing 1 of 2 here]: the outcome was Active.

In another experiment the test system is PANC-1. In words: Antiausteritic activity against human PANC1 cells in nutrient-deprived medium assessed as decrease in cell viability measured after 24 hrs by WST-8 assay. It is filed as functional. (Tetrazolium assays rely on reduction of a dye to a coloured formazan, in cell work by metabolically active cells.)
With `CC(=O)OC/C(=C\CC[C@@H](C)[C@H]1CC[C@@]2(C)[C@@H]3CC[C@H]4C(C)(C)C(=O)CC[C@@]45C[C@@]35CC[C@]12C)C(=O)O`, the PC50 amounted to 77.5 µM.

Regarding `CC(=O)OC/C(=C\CC[C@@H](C)[C@H]1CC[C@@]2(C)[C@@H]3CC[C@H]4C(C)(C)[C@@H](O)CC[C@@]45C[C@@]35CC[C@]12C)C(=O)O`, the PC50 amounted to 22.6 µM.

As to `COC(=O)OC/C(=C\CC[C@@H](C)[C@H]1CC[C@@]2(C)[C@@H]3CC[C@H]4C(C)(C)C(=O)CC[C@@]45C[C@@]35CC[C@]12C)C(=O)O`, the PC50 worked out at 32.9 µM.

Consider `CC(=O)/C=C/C[C@@H](C)[C@H]1CC[C@@]2(C)[C@@H]3CC[C@H]4C(C)(C)[C@@H](O)CC[C@@]45C[C@@]35CC[C@]12C`, for which the PC50 came out at 16.4 µM.

Turning to `C/C(=C\C(O)C[C@@H](C)[C@H]1CC[C@@]2(C)[C@@H]3CC[C@H]4C(C)(C)C(=O)CC[C@@]45C[C@@]35CC[C@]12C)C(=O)O` (some centres undefined), the PC50 is 16.8 µM.

For `C[C@H](CC/C=C(\CO)C(=O)O)[C@H]1CC[C@@]2(C)[C@@H]3CC[C@H]4C(C)(C)[C@@H](O)CC[C@@]45C[C@@]35CC[C@]12C`, the PC50 worked out at 47.6 µM.

With `C/C(=C\C(O)C[C@@H](C)[C@H]1CC[C@@]2(C)[C@@H]3CC[C@H]4C(C)(C)[C@@H](O)CC[C@@]45C[C@@]35CC[C@]12C)C(=O)O` (some centres undefined), the PC50 was 64.4 µM.

Take `C[C@H](CC/C=C(\CO)C(=O)O)[C@H]1CC[C@@]2(C)[C@@H]3CC[C@H]4C(C)(C)C(=O)CC[C@@]45C[C@@]35CC[C@]12C`: the PC50 stood at 93.8 µM.

`C[C@H](CC/C=C(\CO)C(=O)O)[C@H]1CC[C@@]2(C)[C@@H]3CC[C@H]4C(C)(C)[C@H](O)CC[C@@]45C[C@@]35CC[C@]12C`: the PC50 came out at 3.7 µM.

For the compound `C/C(=C\C(O)C[C@@H](C)[C@H]1CC[C@@]2(C)[C@@H]3CC[C@H]4C(C)(C)[C@H](O)CC[C@@]45C[C@@]35CC[C@]12C)C(=O)O` (stereo in doubt; 4), the PC50 amounted to 16.1 µM.

Turning to `C/C(=C\C(O)C[C@@H](C)[C@H]1CC[C@@]2(C)[C@@H]3CC[C@H]4C(C)(C)[C@H](O)CC[C@@]45C[C@@]35CC[C@]12C)C(=O)O` (stereo in doubt; 5) [listing 2 of 2 here], the PC50 was 4.3 µM.

As for `COc1cc(C[C@H]2C(=O)OC[C@@H]2Cc2ccc(OC)c(OC)c2)ccc1O` [ARCTIGENIN], the PC50 worked out at 0.8 µM.

`CC(C)=CCC[C@@H](C)[C@H]1CC[C@@]2(C)[C@@H]3CC[C@H]4C(C)(C)C(=O)CC[C@@]45C[C@@]35CC[C@]12C` [CYCLOARTENONE]: the PC50 was over 100 µM.

Regarding `CC(C)=CCC[C@@H](C)[C@H]1CC[C@@]2(C)C3=C(CC[C@]12C)[C@@]1(C)CC[C@H](O)C(C)(C)[C@@H]1CC3` [LANOSTEROL], the PC50 turned out to be 68.7 µM.

In the case of `C/C(=C\CC[C@@H](C)[C@H]1CC[C@@]2(C)[C@@H]3CC[C@H]4C(C)(C)[C@@H](O)CC[C@@]45C[C@@]35CC[C@]12C)C(=O)O` [MANGIFEROLIC ACID], the PC50 is over 100 µM.

Take `C/C(=C\CC[C@@H](C)[C@H]1CC[C@@]2(C)[C@@H]3CC[C@H]4C(C)(C)C(=O)CC[C@@]45C[C@@]35CC[C@]12C)C(=O)O` [MANGIFERONIC ACID]: the PC50 is over 100 µM.

`CC(=O)O[C@H]1C(=O)[C@@]2(C)[C@H]([C@H](OC(=O)c3ccccc3)[C@]3(O)C[C@H](OC(=O)[C@H](O)[C@@H](NC(=O)c4ccccc4)c4ccccc4)C(C)=C1C3(C)C)[C@]1(OC(C)=O)CO[C@@H]1C[C@@H]2O` [PACLITAXEL]: the PC50 was over 100 µM.

The test system of another experiment is PANC-1. As to the kind of experiment: Inhibition of colony formation in human PANC1 cells after 10 days by crystal violet staining based assay. It counts as functional, cell-based. In a few lines: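 500 cells/well plated in DMEM and allowed to attach for 24 h at 37 °C, 5% CO2. Treated at 12.5, 25 and 50 μM in DMEM and grown for 10 days. Cells washed with PBS, fixed in 4% formaldehyde, stained with crystal violet for 10 min. Three independent repeats.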
For `C/C(=C\C(O)C[C@@H](C)[C@H]1CC[C@@]2(C)[C@@H]3CC[C@H]4C(C)(C)[C@H](O)CC[C@@]45C[C@@]35CC[C@]12C)C(=O)O` (stereo in doubt; 5) [listing 1 of 2 here], the inhibition entry is “Dose-dependent effect”.
